Source: publication PMC3422889 (The Journal of organic chemistry, 2009)
Where two headings read alike, the source gives them in different places. Each block holds one compound with its values, some of them ahead of it.

What was measured:
[1] = Quantitative photolysis, quantum yields for disappearance; assay type: physicochemical; settings: for φdis (1-octanol): solvent 1-octanol
Summary of the method: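 Test compound (1–9 mM) with caffeine or 4-acetamidophenol internal standard was dissolved in water, buffer, salt solution or solvent in quartz tubes. Samples were irradiated in a Rayonet reactor with two 3000 Å lamps, or at 350 nm for the TRIS pH 9.0/LiClO4 case. Aliquots taken every 30 s up to 5 min (<20% conversion) went to LC/UV or LC/MS/MS. Photon flux came from ferrioxalate actinometry. At least three independent runs were done.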

[2] = Picosecond pump-probe transient absorption, singlet and triplet lifetimes; assay type: physicochemical; settings: for kpF rate constant for the photo-Favorskii process: calculated as φdis/3τ
Summary of the method: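 Transient absorption used the femtosecond pump–supercontinuum probe method. Pump pulses were 266 nm, 1 μJ, <100 fs. The supercontinuum probe spanned 270–690 nm, with both beams focused to 0.2 mm on sample flowing through a 0.4 mm cell. Detection was by photodiode array. Spectra were corrected for chirp and solvent contribution. kpF was taken as φdis/3τ.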

[3] = Stern-Volmer quenching with potassium sorbate; assay type: physicochemical; settings: H2O
Summary of the method: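 pHP-GABA solutions (0.001–0.01 M) were diluted with potassium sorbate (0–0.1 M) in water. They were photolyzed under the quantum-yield conditions, and GABA-release quantum efficiencies were measured. KSV was the slope of φ0/φ versus [Q]. Triplet lifetime was derived assuming kq equals the diffusion rate, 7.2 × 10^9 […].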

[4] = Nanosecond flash photolysis, decay of the 340-nm transient; assay type: physicochemical; settings: water containing ca. 10 % ACN
[5] = wholly aqueous solution; cited from earlier work
[6] = Effect of H2O on the rate of disappearance of the 390-400 nm band; assay type: physicochemical; settings: CH3CN cosolvent
[7] = cited from earlier work

φdis (1-octanol) [1]: 0.12
1τ singlet lifetime ([2]; H2O): 2.3 ps
3τ triplet lifetime ([2]; H2O): 0.34 ns
Structure (SMILES): NCCCC(=O)OCC(=O)c1ccc(O)cc1 [compound 1, pHP GABA]
kpF rate constant for the photo-Favorskii process ([2]; H2O): 6.00 10^8 s^−1

KSV Stern-Volmer constant [3]: 20 M⁻¹
quantum yield in 10% H2O:CH3CN ([1]; 10% (v:v) H2O:CH3CN): 0.12
quantum yield in dry CH3CN ([1]; dry CH3CN): 0.03
φdis (1-octanol) [1]: 0.14
release of the amino acid upon irradiation ([1]; λ > 300 nm, aqueous media, ambient conditions): quantitatively released
3τ triplet lifetime ([2]; 10% CH3CN/H2O, pump-probe): 0.71 ns
3τ triplet lifetime ([2]; H2O): 0.46 ns
Structure (SMILES): NCCCC(=O)OCC(=O)c1ccc(O)c(OC(F)(F)F)c1 [compound 2, CF3O-pHP GABA]
kdec decay rate constant of the 340-nm transient [4]: ~6.5e+06 s⁻¹
kpF rate constant for the photo-Favorskii process ([2]; H2O): 1.98 10^8 s^−1

Structure (SMILES): CCOP(=O)(OCC)OCC(=O)c1ccc(O)cc1 [pHP diethyl phosphate]
3τ triplet lifetime [5]: 60 ps
3kdis ([6]; 74.53 mol % H2O): 3.30 × 10^9 S^−1
3kdis ([6]; 95.14 mol % H2O): 9.95 × 10^9 S^−1
3kdis ([6]; 100.00 mol % H2O): 1.6 × 10^10 S^−1
3kdis ([7]; 0.00 mol % H2O, CH3CN, ref B. Hellrung, J. Wirz unpublished): 2.62 × 10^5 S^−1
3kdis ([7]; 5.04 mol % H2O, CH3CN cosolvent, ref B. Hellrung, J. Wirz unpublished): 2.72 × 10^6 S^−1
3kdis ([7]; 7.51 mol % H2O, CH3CN cosolvent, ref B. Hellrung, J. Wirz unpublished): 6.56 × 10^6 S^−1
3kdis ([7]; 10.00 mol % H2O, CH3CN cosolvent, ref B. Hellrung, J. Wirz unpublished): 1.15 × 10^7 S^−1
3kdis ([7]; 15.03 mol % H2O, CH3CN cosolvent, ref B. Hellrung, J. Wirz unpublished): 3.84 × 10^7 S^−1
3kdis ([7]; 24.54 mol % H2O, CH3CN cosolvent, ref Phillips 14): 1.11 × 10^8 S^−1
3kdis ([7]; 34.05 mol % H2O, CH3CN cosolvent, ref Phillips 14): 4.17 × 10^8 S^−1
3kdis ([7]; 49.38 mol % H2O, CH3CN cosolvent, ref Phillips 14): 7.81 × 10^8 S^−1
3kdis ([7]; 55.64 mol % H2O, CH3CN cosolvent, ref Phillips 14): 1.25 × 10^9 S^−1
3kdis ([7]; 66.11 mol % H2O, CH3CN cosolvent, ref Phillips 14): 1.89 × 10^9 S^−1
3kdis ([7]; 89.77 mol % H2O, CH3CN cosolvent, ref Phillips 14): 3.45 × 10^9 S^−1
